Laboratory results from ChEMBL document CHEMBL1133102, “Novel inhibitors of nucleoside triphosphate diphosphohydrolases: chemical synthesis and biochemical and pharmacological characterizations” (J Med Chem, 2000).

Assays:
Assay type in all cases: tissue-based
[1] = target: T1, Ectonucleoside triphosphate diphosphohydrolase 1 (Bos taurus, UniProt O18956); test: (§1) Tested for inhibition of Nucleoside Triphosphate Diphosphohydrolase (NTPDase) from bovine spleen.
T1 sequence (O18956 whole entry): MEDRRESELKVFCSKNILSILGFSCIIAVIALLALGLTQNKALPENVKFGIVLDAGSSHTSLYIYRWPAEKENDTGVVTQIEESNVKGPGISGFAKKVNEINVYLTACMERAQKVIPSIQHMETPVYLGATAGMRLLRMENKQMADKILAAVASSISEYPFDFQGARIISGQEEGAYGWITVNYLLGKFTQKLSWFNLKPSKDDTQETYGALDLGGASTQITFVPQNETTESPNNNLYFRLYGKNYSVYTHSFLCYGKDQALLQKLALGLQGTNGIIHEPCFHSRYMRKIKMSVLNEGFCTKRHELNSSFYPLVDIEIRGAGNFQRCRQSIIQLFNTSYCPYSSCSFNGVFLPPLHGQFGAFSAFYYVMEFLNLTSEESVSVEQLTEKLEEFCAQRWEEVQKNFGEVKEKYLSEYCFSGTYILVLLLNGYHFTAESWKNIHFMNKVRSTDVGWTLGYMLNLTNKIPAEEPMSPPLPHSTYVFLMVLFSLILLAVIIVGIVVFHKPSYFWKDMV
Outline: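 Bovine spleen particulate fraction. Medium: 8 mM CaCl2, 5 mM tetramisole, 50 mM Tris, 50 mM imidazole, pH 7.6, 37 °C. Started with 1.9 μg enzyme, stopped after 7 min; Pi release read by malachite green. Triplicate.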

[2] = compound: CCCCNc1nc2c(N)ncnc2n1[C@@H]1O[C@H](COP(=O)(O)OP(=O)(O)OP(=O)(O)O)[C@@H](O)[C@H]1O; test: as §1
Outline: (§2)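 Bovine spleen particulate fraction. […] Medium: 8 mM CaCl2, 5 mM tetramisole, 50 mM Tris, 50 mM imidazole, pH 7.6, 37 °C. Started with 1.9 μg enzyme, stopped after 7 min; Pi release read by malachite green. Triplicate.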

[3] = compound: Nc1ncnc2c1ncn2[C@@H]1O[C@H](COP(=O)(O)OP(=O)(O)OP(=O)(O)O)[C@@H](O)[C@H]1O; test: as §1; outline: as §2
[4] = compound: CCSc1nc2c(N)ncnc2n1[C@@H]1O[C@H](COP(=O)(O)OP(=O)(O)OP(=O)(O)O)[C@@H](O)[C@H]1O; test: as §1; outline: as §2
[5] = compound: CCCCOc1nc(N)c2ncn([C@@H]3O[C@H](COP(=O)(O)OP(=O)(O)OP(=O)(O)O)[C@@H](O)[C@H]3O)c2n1; test: as §1; outline: as §2
[6] = compound: Nc1ncnc2c1ncn2[C@@H]1O[C@H](COP(=O)(O)OP(=O)(O)O)[C@@H](O)[C@H]1O; test: as §1; outline: as §2
[7] = compound: Nc1ncnc2c1nc(Br)n2C1O[C@H](COP(=O)(O)OP(=O)(O)OP(=O)(O)O)[C@@H](O)[C@H]1O; test: as §1; outline: as §2
[8] = compound: CCCCNc1nc(N)c2ncn([C@@H]3O[C@H](COP(=O)(O)OP(=O)(O)OP(=O)(O)O)[C@@H](O)[C@H]3O)c2n1; test: as §1; outline: as §2
[9] = compound: CCCCSc1nc(N)c2ncn([C@@H]3O[C@H](COP(=O)(O)OP(=O)(O)OP(=O)(O)O)[C@@H](O)[C@H]3O)c2n1; test: as §1; outline: as §2
[10] = compound: CCCCSc1nc(N)c2ncn(C3O[C@H](COP(=O)(O)OP(=O)(O)O)[C@@H](O)[C@H]3O)c2n1; test: as §1; outline: as §2
[11] = compound: CCCCOc1nc2c(N)ncnc2n1[C@@H]1O[C@H](COP(=O)(O)OP(=O)(O)OP(=O)(O)O)[C@@H](O)[C@H]1O; test: as §1; outline: as §2

## Nc1ncnc2c1nc(SC1CCCCCC1)n2C1O[C@H](COP(=O)(O)OP(=O)(O)OP(=O)(O)O)[C@@H](O)[C@H]1O (stereo partly specified)
[1]
  Ki: 31 µM

B1: Ectonucleoside triphosphate diphosphohydrolase 1 (Bos taurus), O18956 (protein)
chain: MEDRRESELKVFCSKNILSILGFSCIIAVIALLALGLTQNKALPENVKFGIVLDAGSSHTSLYIYRWPAEKENDTGVVTQIEESNVKGPGISGFAKKVNEINVYLTACMERAQKVIPSIQHMETPVYLGATAGMRLLRMENKQMADKILAAVASSISEYPFDFQGARIISGQEEGAYGWITVNYLLGKFTQKLSWFNLKPSKDDTQETYGALDLGGASTQITFVPQNETTESPNNNLYFRLYGKNYSVYTHSFLCYGKDQALLQKLALGLQGTNGIIHEPCFHSRYMRKIKMSVLNEGFCTKRHELNSSFYPLVDIEIRGAGNFQRCRQSIIQLFNTSYCPYSSCSFNGVFLPPLHGQFGAFSAFYYVMEFLNLTSEESVSVEQLTEKLEEFCAQRWEEVQKNFGEVKEKYLSEYCFSGTYILVLLLNGYHFTAESWKNIHFMNKVRSTDVGWTLGYMLNLTNKIPAEEPMSPPLPHSTYVFLMVLFSLILLAVIIVGIVVFHKPSYFWKDMV
[2]
  Km: 20 µM
[3]
  Km: 18 µM
[4]
  Km: 12 µM
[5]
  Km: 28 µM
[6]
  Km: 33 µM
[7]
  Km: 22 µM
[8]
  Km: 32 µM
[9]
  Km: 36 µM
[10]
  Km: 63 µM
[11]
  Km: 26 µM
